From PubChem
Sampled rows, rich in hits. Any-hit rate of the full collection: about 2.9%.
ABHD4 inh – ABHD4 inhibitors, primary screen, biochemical, fluorescence polarization, mouse | inhibition, % at 8.92 µM | hit rate 0.54% among 370,000 | (Lyso)-N-acylphosphatidylethanolamine lipase (Mus musculus), Q8VD66 | purified mABHD4, FP-Rh probe fluorescence polarization;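 active means inhibition exceeding the mean over every tested compound plus 3 SD, cut at about 30% in these data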
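Assay system: mouse ABHD4 enzyme, wild type / Also added: fluorescent activity-based probe FP-Rh / Doses: single nominal dose of 8.92 µM, 0.89% DMSO final / Timing: 45 min compound pre-incubation plus 60 min probe step, 25 °C / Signal: FP readout, ex 525 nm / em 598 nm / Control set: S159A mutant/DMSO as 100%, compound-well median as 0%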
PRMT1 inh – PRMT1 methyltransferase inhibitors, primary screen, biochemical, fluorescence polarization. Protein arginine N-methyltransferase 1 (Homo sapiens), Q99873. recombinant PRMT1, activity-based probe fluorescence polarization. inhibition, % at 2.79 µM. hit rate 1.3% among 370,000. AID 652257, 2013;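 active means inhibition above about 21% made by adding two undisclosed values, limit read from the data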
HTRA1 inhibitor – HTRA1 serine protease inhibitors, primary screen, biochemical, fluorescence polarization, HTS. Q92743. recombinant HTRA1, FP-rhodamine activity-based probe. inhibition, % at 5.96 µM. hit rate 0.5% among 340,000. AID 504803, 2011; in the data active means inhibition above about 36%
SIAE primary – human SIAE inhibitors, primary screen, biochemical, fluorescence polarization, FP-Rh probe, 1536-well HTS. Sialate O-acetylesterase (Homo sapiens), Q9HAT2. SIAE FP-Rh probe binding. inhibition, % at 9.66 µM. hit rate 0.69% among 370,000;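 active means inhibition above a cutoff: mean of compounds within the control limits plus 3 SD of those, cut at about 17% in these data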
PAD4 inh – human PAD4 inhibitors, primary screen, biochemical, fluorescence polarization, 1536-well format | Protein-arginine deiminase type-4 (Homo sapiens), Q9UM07 | recombinant PAD4, RCA probe fluorescence polarization | inhibition, % at 6.36 µM | hit rate 0.41% among 330,000;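 active means percent inhibition above a cutoff equal to the mean of all tested compounds plus 3 SD, cut at about 15% in these data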
Target sequence (Q9UM07 whole entry, looked up): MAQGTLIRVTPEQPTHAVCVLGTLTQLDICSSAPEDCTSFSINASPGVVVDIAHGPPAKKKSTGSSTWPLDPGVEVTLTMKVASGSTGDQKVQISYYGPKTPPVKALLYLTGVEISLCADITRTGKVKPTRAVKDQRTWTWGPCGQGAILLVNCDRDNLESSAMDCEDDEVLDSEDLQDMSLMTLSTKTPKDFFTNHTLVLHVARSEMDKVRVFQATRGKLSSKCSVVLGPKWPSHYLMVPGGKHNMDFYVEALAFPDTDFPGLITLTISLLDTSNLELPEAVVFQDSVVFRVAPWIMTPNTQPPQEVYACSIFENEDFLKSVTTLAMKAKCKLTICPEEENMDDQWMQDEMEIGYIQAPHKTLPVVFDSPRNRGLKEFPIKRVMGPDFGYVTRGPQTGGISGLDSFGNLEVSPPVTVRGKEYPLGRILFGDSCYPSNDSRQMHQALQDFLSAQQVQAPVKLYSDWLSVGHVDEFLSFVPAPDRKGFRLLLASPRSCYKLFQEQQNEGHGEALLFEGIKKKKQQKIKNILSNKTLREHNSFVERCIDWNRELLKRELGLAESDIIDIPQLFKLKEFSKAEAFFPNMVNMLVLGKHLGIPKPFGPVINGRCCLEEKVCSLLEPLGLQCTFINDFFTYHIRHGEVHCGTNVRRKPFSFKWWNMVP
TCR CD3 inh – inhibitors of human TCR-CD3 interaction, primary screen, biochemical, fluorescence, TAMRA-labeled TCR probe. hit rate 0.37% among 360,000. inhibition, % at 9.4 µM. T-cell receptor (TCR); in the data active means inhibition above about 19%;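 further: recombinant mutant TCR 2C K166C tagged with TAMRA read by polarization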
PAD4 FP conf – human PAD4 inhibitors, confirmation, biochemical, fluorescence polarization. hit rate 28% among 1,200. inhibition, % at 6.36 µM. shares compounds with PAD4 inh. recombinant PAD4, RCA probe fluorescence polarization;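 active means mean inhibition across replicates above the hit cutoff set by the earlier primary screen, cut at about 15% in these data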;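 further: inhibitors block active-site labeling by the probe so polarization falls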
Each line names hits and unclear results; the compound was inactive in the other large screens (follow-up assays come after a bar, where shown).

CCCC(=O)NC(c1ccccc1OC)c1ccc2cccnc2c1O (stereo not given)	none (no result: ABHD4 inh, PRMT1 inh, SIAE primary, TCR CD3 inh)
COC(=O)CSc1nnc(-c2ccc(NS(=O)(=O)c3ccc(Cl)s3)cc2)o1	none (no result: HTRA1 inhibitor, PAD4 inh, TCR CD3 inh)
Cc1cc(C)cc(N2C(=O)CC(Cn3nc(C)cc3C)C2=O)c1 (stereo not given)	none (no result: HTRA1 inhibitor)
Cc1ccc(NC(=O)C2CCN(S(=O)(=O)c3ccc4[nH]c(=O)oc4c3)CC2)cc1F	none
Cc1nn2c(nc1=O)SCC(c1ccccc1)=N2	PRMT1 inh 24, PAD4 inh 18 | PAD4 FP conf inactive
Cc1nn(-c2ccccc2)c2[nH]c(=O)c(CNc3ccc(N4CCOCC4)cc3)cc12	PAD4 inh 20 | PAD4 FP conf inactive
Cc1ccc2c(c1)sc(-c1ccc(N(C)C)cc1)[n+]2C	PAD4 inh 19 | PAD4 FP conf inactive
CCCC(=O)NC(c1ccccc1)c1c(O)ccc2ccccc12 (stereo not given)	none
CN1CC=C2C(C#N)=C(N)C(C#N)(C#N)C(c3ccsc3)C2C1 (stereo not given)	PAD4 inh 15 | PAD4 FP conf inactive
CCC(=O)Nc1ccc(SC#N)cc1C	PAD4 inh 40 | PAD4 FP conf 42
O=C(Nc1ccc(Cl)cc1)N1CCN(Cc2nc3ccccc3c(=O)[nH]2)CC1	none (no result: HTRA1 inhibitor, PAD4 inh, TCR CD3 inh)
c1ccc(Cn2c(SCc3cn4cccnc4n3)nnc2-c2ccco2)cc1	none
S=C(CN1CCCC1=S)N1CCOCC1	none
CCc1nnc(N/N=C/c2ccc(N3CCC(C)CC3)c([N+](=O)[O-])c2)n1N	PAD4 inh 29 | PAD4 FP conf inactive
O=C1C(Cl)=C(N2CCN(c3ccccc3[N+](=O)[O-])CC2)C(=O)c2ccccc21	PAD4 inh 29 | PAD4 FP conf inactive
Cc1nnc(N/N=C/c2ccc(Br)cc2)n1N	PAD4 inh 36 | PAD4 FP conf inactive
Cc1ccc(S(=O)(=O)/N=C2/NC(=O)/C(=C/c3ccccn3)S2)cc1	none
COc1cc(CNc2ccc(O)cc2)cc(Br)c1OCc1ccccc1F	PAD4 inh 28 (no result: ABHD4 inh, PRMT1 inh, SIAE primary, TCR CD3 inh) | PAD4 FP conf inactive
CS(=O)(=O)N1N=C(c2cccs2)CC1c1ccccc1 (stereo not given)	PAD4 inh 30 | PAD4 FP conf inactive
COC(=O)[C@]12C[C@H](CC(=O)NCCC(C)C)C(=O)N(Cc3ccc4c(c3)OCO4)C1=C[C@H](COCc1ccccc1)O[C@@H]2C	none (no result: HTRA1 inhibitor, PAD4 inh)
O=C(CSc1ccccn1)Nc1nonc1[N+](=O)[O-]	PRMT1 inh 29, PAD4 inh 19 | PAD4 FP conf inactive
COc1cccc(CNC(=O)[C@H]2CCCN2C(=O)[C@H]2CCCN2C(=O)c2cccc(OC)c2)c1	none (no result: HTRA1 inhibitor, PAD4 inh)
Cc1cccc2cc3c(nc12)SC(=NCC1CCCO1)N(Cc1ccco1)C3 (stereo not given)	none (no result: ABHD4 inh, PRMT1 inh, SIAE primary, TCR CD3 inh)
COc1cccc(N2CCN(CC(=O)NCc3c(F)cccc3F)CC2)c1	none (no result: HTRA1 inhibitor, PAD4 inh, TCR CD3 inh)
COCCOC(=O)c1c(C)n(C)c2ccc(OC(=O)c3c(OC)cccc3OC)cc12	PRMT1 inh 46, PAD4 inh 29 | PAD4 FP conf 23
COc1ccc(C2CC(=O)C(c3ccccc3OC)=CN2Cc2ccccc2)cc1 (stereo not given)	none (no result: HTRA1 inhibitor, PAD4 inh)
CC1CC(C)(C)N2C(=O)C3(Nc4ccccc4S3)c3cccc1c32 (stereo not given)	PAD4 inh 23 (no result: ABHD4 inh, PRMT1 inh, SIAE primary, TCR CD3 inh) | PAD4 FP conf 28
Cc1ccc(/C=N/Nc2nncn2N)cc1	PAD4 inh 46 | PAD4 FP conf inactive
N#Cc1nc(N2CCCCC2)nc(N2CCOCC2)n1	PAD4 inh 19 | PAD4 FP conf 24
CCn1c(SCC(=O)Nc2cccc3ccccc23)nnc1-c1cccs1	none (no result: HTRA1 inhibitor, PAD4 inh, TCR CD3 inh)
O=C(C(=O)N1CCN(S(=O)(=O)c2cccc3ccccc23)CC1)c1cccc(C(F)(F)F)c1	none (no result: HTRA1 inhibitor, PAD4 inh)
COc1ccc(N2CCCN(CC(=O)Nc3ccccc3C)CC2)cc1	none (no result: HTRA1 inhibitor, PAD4 inh, TCR CD3 inh)
O=C1CC(c2ccc(F)cc2)c2cc3c(cc2N1)CCC3 (stereo not given)	PAD4 inh 16 | PAD4 FP conf inactive
CCOc1ccc2nc(NC(=O)c3ccco3)sc2c1	PAD4 inh 17 | PAD4 FP conf inactive
COc1ccc(OC)c(S(=O)(=O)N2CCCCC2C(=O)N2CCN(c3ccccc3F)CC2)c1 (stereo not given)	none (no result: HTRA1 inhibitor, PAD4 inh, TCR CD3 inh)
CCN1CC2=C(OC(N)=C(C#N)C2c2ccccc2)/C(=C\c2ccccc2)C1 (stereo not given)	PAD4 inh 24 | PAD4 FP conf 19
CCOC(=O)C1=C(C)Nc2nc(SCC)nn2C1c1ccc(OC)cc1 (stereo not given)	none
C=CCOC(=O)N[C@@H](c1cccc(OC)c1)[C@@H](C)/C=C/CC(=O)O	none (no result: HTRA1 inhibitor, PAD4 inh, TCR CD3 inh)
Cc1occc1C(=O)NCc1cccs1	none
CCN(Cc1ccc2c(c1)OCCO2)C(=O)CSc1nc(C)nc2sc(C)c(C)c12	PAD4 inh 79 | PAD4 FP conf inactive
Cn1nnnc1Sc1ncnc2scc(-c3ccc([N+](=O)[O-])cc3)c12	PAD4 inh 17 | PAD4 FP conf inactive
CC(=Nc1ccc(Cl)cc1N)c1c(O)cc(C)oc1=O	none (no result: HTRA1 inhibitor, PAD4 inh)
Nn1cnnc1N/N=C/c1ccc(Cl)c([N+](=O)[O-])c1	PAD4 inh 56 | PAD4 FP conf inactive
CCc1cc(SC#N)cc(C)c1NC(=O)CCl	PRMT1 inh 31, PAD4 inh 21 | PAD4 FP conf inactive
COC(=O)[C@H](CC(C)C)N(CCc1cn(Cc2ccccc2)nn1)S(=O)(=O)c1ccc(F)cc1Br	none (no result: HTRA1 inhibitor, PAD4 inh, TCR CD3 inh)
O=S(c1ccc2ccccc2c1)c1cnns1 (stereo not given)	PAD4 inh 19 | PAD4 FP conf 19
CCCCCC(=O)NNC(=S)NC(=O)c1cccc([N+](=O)[O-])c1	none
Cc1cccc(NC(=O)CN2C(=O)/C(=C3\SC(=S)N(CC4CCCO4)C3=O)c3ccccc32)c1 (stereo not given)	none (no result: ABHD4 inh, PRMT1 inh, SIAE primary, TCR CD3 inh)
COc1ccc(C(=O)Nc2ccc(Cl)c(S(=O)(=O)Nc3ccccc3OC)c2)cc1	none
COc1ccc(-c2c(Cc3ccccc3)nc(NC(=O)c3ccccc3)n2C)cc1	none (no result: HTRA1 inhibitor, PAD4 inh, TCR CD3 inh)
